# What was measured:
# Format in all cases: functional, cell-based
# HCT-116 = test: Antiproliferative activity against human HCT116 cells after 72 hrs by MTT assay; details: HCT-116, 72 h
# Method in brief: (§1)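 Log-phase cells seeded at 2 × 10⁴ cells/ml, 24 h at 37 °C in 5% CO₂, then exposed to compounds for 72 h at 37 °C. MTT (5 mg/ml) added for 4 h, medium discarded, formazan dissolved in DMSO, absorbance read at 570 nm. Each concentration in triplicate, experiment repeated three times. IC50 from dose-response curves of inhibition ratio versus untreated control.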
# MCF7 = test: Antiproliferative activity against human MCF7 cells after 72 hrs by MTT assay; details: MCF7, 72 h; method in brief: as §1
# [1] = Antiproliferative activity against human Bel7402 cells after 72 hrs by MTT assay; details: Bel-7402, 72 h; method in brief: as §1
Structure (SMILES),IC50 (HCT-116),IC50 (MCF7),IC50 [1]
Cc1cccc(NC2=C/C(=N/NC(N)=S)C(=O)N=C2Nc2cccc(C)c2)c1,8.65 µM,0.15 µM,2.73 µM
NC(=S)N/N=C1/C=C(Nc2ccccc2)C(Nc2ccccc2)=NC1=O,24.7 µM,7.11 µM,11.9 µM
NC(=S)N/N=C1/C=C(Nc2cccc([N+](=O)[O-])c2)C(Nc2cccc([N+](=O)[O-])c2)=NC1=O,19.4 µM,11.1 µM,8.11 µM
NC(=S)N/N=C1/C=C(Nc2cccc(Cl)c2)C(Nc2cccc(Cl)c2)=NC1=O,3.38 µM,0.63 µM,2.19 µM
Cc1ccccc1NC1=C/C(=N/N=C(\N)SCc2ccccc2)C(=O)N=C1Nc1ccccc1C,13.8 µM,16.3 µM,17.1 µM
CCOc1ccc(NC2=C/C(=N/NC(N)=S)C(=O)N=C2Nc2ccc(OCC)cc2)cc1,21.3 µM,13.7 µM,31 µM
Cc1ccc(NC2=C/C(=N/N=C(\N)SCc3ccccc3)C(=O)N=C2Nc2ccc(C)cc2)cc1,8.27 µM,13.4 µM,7.68 µM
NC(=S)N/N=C1/C=C(Nc2ccc(Cl)cc2)C(Nc2ccc(Cl)cc2)=NC1=O,0.19 µM,1.37 µM,0.82 µM
NC(=S)N/N=C1/C=C(Nc2ccc(F)cc2)C(Nc2ccc(F)cc2)=NC1=O,3.72 µM,1.12 µM,3.66 µM
COc1ccc(NC2=C/C(=N/NC(N)=S)C(=O)N=C2Nc2ccc(OC)cc2)cc1,22.4 µM,10.4 µM,17.8 µM
COc1ccccc1NC1=C/C(=N/N=C(\N)SCc2ccccc2)C(=O)N=C1Nc1ccccc1OC,14.5 µM,8.34 µM,13.1 µM
COc1cccc(NC2=C/C(=N/NC(N)=S)C(=O)N=C2Nc2cccc(OC)c2)c1,,> 50 µM,
O=c1[nH]cc(F)c(=O)[nH]1 [FLUOROURACIL],10.5 µM,7.08 µM,11.1 µM
Cc1ccccc1NC1=C/C(=N/NC(N)=S)C(=O)N=C1Nc1ccccc1C,1.52 µM,0.58 µM,1.71 µM
COc1ccccc1NC1=C/C(=N/NC(N)=S)C(=O)N=C1Nc1ccccc1OC,20.8 µM,10.2 µM,13.4 µM
Cc1cccc(NC2=C/C(=N/N=C(\N)SCc3ccccc3)C(=O)N=C2Nc2cccc(C)c2)c1,12.8 µM,9.34 µM,8.72 µM
NC(=S)N/N=C1/C=C(Nc2ccccc2Cl)C(Nc2ccccc2Cl)=NC1=O,3.54 µM,3.49 µM,3.42 µM
N/C(=N\N=C1\C=C(Nc2cccc(Cl)c2)C(Nc2cccc(Cl)c2)=NC1=O)SCc1ccccc1,11.7 µM,15.2 µM,7.16 µM
N/C(=N\N=C1\C=C(Nc2ccc(F)cc2)C(Nc2ccc(F)cc2)=NC1=O)SCc1ccccc1,11.5 µM,7.58 µM,7.69 µM
NC(=S)N/N=C1/C=C(Nc2ccc(Br)cc2)C(Nc2ccc(Br)cc2)=NC1=O,2.15 µM,2.58 µM,5.84 µM
N/C(=N\N=C1\C=C(Nc2ccc(Cl)cc2)C(Nc2ccc(Cl)cc2)=NC1=O)SCc1ccccc1,9.6 µM,7.72 µM,17.3 µM
Cc1ccc(NC2=C/C(=N/NC(N)=S)C(=O)N=C2Nc2ccc(C)cc2)cc1,7.04 µM,3.06 µM,4.33 µM
